Laboratory results: ChEMBL document CHEMBL4177600, “Identification of novel PI3K inhibitors through a scaffold hopping strategy” (Bioorg Med Chem Lett, 2017)
Converted amounts (≈) assume the structure as drawn. Values belong to the compound of their own block, whether it stands above or below them.

How the values were obtained:
[1] = Half-life in BALB-C mouse at 5 mg/kg, po by LC-MS/MS analysis; assay type: ADME, organism-based; conditions: in vivo
How it was run: (§1)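 BALB-C mice dosed IV (10% NMP/50% PEG300/40% saline) or PO (10% NMP/90% PEG300). Plasma sampled at 6 (IV) or 8 (PO) time points; compound measured by LC/MS/MS. Parameters from bicompartmental model fit; each value is the mean of 3 independent samples.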

[2] = Cmax in BALB-C mouse at 5 mg/kg, po by LC-MS/MS analysis; assay type: ADME, organism-based; set-up: dose 5 mg/kg, route oral; conditions: in vivo; how it was run: as §1
U2OS [3] = experiment: Inhibition of AKT phosphorylation in human U2OS cells
[4] = Oral bioavailability in BALB-C mouse at 10 mg/kg by LC-MS/MS analysis; assay type: ADME, organism-based; conditions: in vivo
How it was run: (§2)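 BALB-C mice dosed IV in 10% NMP/50% PEG300/40% saline or PO in 10% NMP/90% PEG300. Plasma sampled at 6 (IV) or 8 (PO) time points and quantified by LC/MS/MS. Parameters come from a bicompartmental model fit; values are means of 3 independent samples. Plasma levels were compared with AKT-P EC50 from U2OS cells converted to ng/ml.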

Mus musculus [5] = experiment: Time at which plasma concentration stays above cellular EC50 for inhibition of AKT phosphorylation in BALB-C mouse at 10 mg/kg, po measured up to 24 hrs by LC-MS/MS analysis; assay type: organism-based; conditions: in vivo; how it was run: as §2
[6] = Cmax in BALB-C mouse at 10 mg/kg, po by LC-MS/MS analysis; assay type: ADME, organism-based; set-up: dose 10 mg/kg, route oral; conditions: in vivo; how it was run: as §1
[7] = Tmax in BALB-C mouse at 10 mg/kg, po by LC-MS/MS analysis; assay type: ADME, organism-based; conditions: in vivo; how it was run: as §2
U2OS [8] = experiment: Inhibition of AKT phosphorylation in human U2OS cells; remark: listed apart in the source
[9] = AUC (infinity) in BALB-C mouse at 9 mg/kg, po by LC-MS/MS analysis; assay type: ADME, organism-based; set-up: dose 9 mg/kg, time infinity, route oral; conditions: in vivo; how it was run: as §1
Mus musculus [10] = experiment: Time at which plasma concentration stays above cellular EC50 for inhibition of AKT phosphorylation in BALB-C mouse at 9 mg/kg, po measured up to 8 hrs by LC-MS/MS analysis; conditions: in vivo
[11] = Oral bioavailability in BALB-C mouse at 9 mg/kg by LC-MS/MS analysis; assay type: ADME, organism-based; conditions: in vivo; how it was run: as §2
[12] = Half-life in BALB-C mouse at 3 mg/kg, iv by LC-MS/MS analysis; assay type: ADME, organism-based; conditions: in vivo; how it was run: as §1
Mus musculus [13] = experiment: Clearance in BALB-C mouse at 3 mg/kg, iv by LC-MS/MS analysis relative to hepatic blood flow; assay type: ADME, organism-based; conditions: in vivo
[14] = Half-life in BALB-C mouse at 9 mg/kg, po by LC-MS/MS analysis; assay type: ADME, organism-based; conditions: in vivo; how it was run: as §1
[15] = Tmax in BALB-C mouse at 9 mg/kg, po by LC-MS/MS analysis; assay type: ADME, organism-based; conditions: in vivo; how it was run: as §2

half-life [1]: 2.7 h
Cmax [2]: 1050 ng/mL
EC50 (U2OS [3]): 0.03491 µg/mL (≈ 0.0686 µM)
Structure (SMILES): CS(=O)(=O)N1CCN(Cc2nc3c(N4CCOCC4)nc(-c4cnc(N)nc4)c(Cl)n3n2)CC1

bioavailability [4]: 88%
Time (Mus musculus [5]): > 12 h
Cmax [6]: 674 ng/mL
Tmax [7]: 1 h
Structure (SMILES): CS(=O)(=O)N1CCN(Cc2nc3c(N4CCOCC4)nc(-c4cnc(N)nc4)cn3n2)CC1

EC50 (U2OS [8]): 0.01444 µg/mL (≈ 0.0305 µM)
AUC(0-inf) [9]: 5150 ng·h/mL
Time (Mus musculus [10]): > 8 h
bioavailability [11]: 29.5%
half-life [12]: 0.51 h
CL (Mus musculus [13]): < 50%
half-life [14]: 2.84 h
Tmax [15]: 1 h
Structure (SMILES): CS(=O)(=O)N1CCN(Cc2cc3c(N4CCOCC4)nc(-c4cnc(N)nc4)cn3n2)CC1
